According to ChEMBL document CHEMBL1148651, “Potent antitumor 9-anilinoacridines and acridines bearing an alkylating N-mustard residue on the acridine chromophore: synthesis and biological activity” (J Med Chem, 2006):
pIC50: −log10 of the molar value.

Tests used:
CCRF-CEM [1] = experiment: Antiproliferative activity against human taxol resistant CCRF-CEM cell line; assay type: functional, cell-based
Outline: (§1)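 Leukemic CCRF-CEM parent and resistant sublines were exposed for 72 h, then given phenazine methosulfate-XTT at 37 °C for 6 h. Absorbance was read at 450 and 630 nm. Six or seven concentrations were tested in duplicate, and IC50 came from median-effect plot analysis. Resistance fold is relative to the parent CCRF-CEM IC50.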

CCRF-CEM [2] = experiment: Antiproliferative activity against human CCRF-CEM cell line; assay type: functional, cell-based
CCRF-CEM [3] = experiment: Antiproliferative activity against human vinblastine resistant CCRF-CEM cell line; assay type: functional, cell-based; outline: as §1
HCT-116 = experiment: Antiproliferative activity against human HCT116 cell line; assay type: functional, cell-based
Outline: (§2)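 Growth inhibition after 72 h continuous exposure. Solid tumour lines were read by sulforhodamine B. Six or seven concentrations per compound were tested in duplicate. IC50 came from median-effect (mass-action law) dose-effect analysis.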

MX1 [4] = experiment: Antiproliferative activity against human MX1 cell line; assay type: functional, cell-based; outline: as §2
A549 = experiment: Antiproliferative activity against human A549 cell line; assay type: functional, cell-based; outline: as §2
MX1 [5] = experiment: Antitumor activity against human MX1 cell line xenografted in nude mouse at 1.5 mg/kg, iv after 14 days; assay type: functional
Outline: (§3)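 Nude mice were implanted subcutaneously with MX-1 tumour tissue (50 µg) on day 0. Doses were given iv via the tail vein every 2 or 3 days (Q2D or Q3D schedules) in 20 µL DMSO plus 180 µL saline. Tumour volume was measured by caliper (length × width × height). Result is T/C (%) on the stated day.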

Mus musculus [6] = experiment: Toxicity against nude mouse xenografted with human MX1 cell line assessed as weight loss at 1.5 mg/kg, iv after 14 days; assay type: functional
Outline: (§4)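 MX-1 xenograft nude mice were implanted with 50 µg tissue subcutaneously on day 0. They were treated iv by tail vein every 2 or 3 days in 20 µL DMSO plus 180 µL saline. Toxicity is the maximum body weight loss (%) relative to initial pretreatment body weight, on the day indicated.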

MX1 [7] = experiment: Antitumor activity against human MX1 cell line xenografted in nude mouse at 4 mg/kg, iv after 19 days; assay type: functional; outline: as §3
Mus musculus [8] = experiment: Toxicity against nude mouse xenografted with human MX1 cell line assessed as weight loss at 4 mg/kg, iv after 17 days; assay type: functional; outline: as §4
Mus musculus [9] = experiment: Toxicity against nude mouse xenografted with human MX1 cell line assessed as weight loss at 2 mg/kg, iv after 14 days; assay type: functional; outline: as §4
MX1 [10] = experiment: Antitumor activity against human MX1 cell line xenografted in nude mouse at 2 mg/kg, iv after 14 days; assay type: functional; outline: as §3
Mus musculus [11] = experiment: Toxicity against nude mouse xenografted with human MX1 cell line assessed as weight loss at 10 mg/kg, iv after 13 days; assay type: functional; outline: as §4
Mus musculus [12] = experiment: Toxicity against nude mouse xenografted with human MX1 cell line assessed as weight loss at 10 mg/kg, iv after 17 days; assay type: functional
MX1 [13] = experiment: Antitumor activity against human MX1 cell line xenografted in nude mouse at 10 mg/kg, iv after 15 days; assay type: functional; outline: as §3
Mus musculus [14] = experiment: Toxicity against nude mouse xenografted with human MX1 cell line assessed as weight loss at 10 mg/kg, iv after 19 days; assay type: functional
Mus musculus [15] = experiment: Toxicity against nude mouse xenografted with human MX1 cell line assessed as weight loss at 2 mg/kg, iv after 12 days; assay type: functional; outline: as §4

Row | Compound | pIC50 (CCRF-CEM [1]) | pIC50 (CCRF-CEM [2]) | pIC50 (CCRF-CEM [3]) | pIC50 (HCT-116) | pIC50 (MX1 [4]) | pIC50 (A549) | Activity (MX1 [5]) [%] | Activity (Mus musculus [6]) [%] | Activity (MX1 [7]) [%] | Activity (Mus musculus [8]) [%] | Activity (Mus musculus [9]) [%] | Activity (MX1 [10]) [%] | Activity (Mus musculus [11]) [%] | Activity (Mus musculus [12]) [%] | Activity (MX1 [13]) [%] | Activity (Mus musculus [14]) [%] | Activity (Mus musculus [15]) [%]
1 | Nc1cc(CO)cc(Nc2c3ccccc3nc3c(OCCN(CCCl)CCCl)cccc23)c1 | 7.20 | 8.17 | 6.90 | 8.11 | 8.18 | 7.49 |  |  |  |  |  |  |  |  |  |  | 
2 | CCOC(=O)Nc1cc(CO)cc(Nc2c3ccccc3nc3c(OCCN(CCCl)CCCl)cccc23)c1 | 6.90 | 7.59 | 6.64 | 7.23 | 7.26 | 7.03 |  |  |  |  |  |  |  |  |  |  | 
3 | ClCCN(CCCl)CCCCOc1cccc2cc3ccccc3nc12 | 6.41 | 7.29 | 6.51 | 6.93 | 7.09 | 6.65 |  |  |  |  |  |  |  |  |  |  | 
4 | Nc1cc(CO)cc(Nc2c3ccccc3nc3c(OCCCCN(CCCl)CCCl)cccc23)c1 | 7.39 | 8.38 | 6.95 | 8.02 | 8.62 | 8.28 |  |  |  |  |  |  |  |  |  |  | 
5 | COc1ccc(Nc2c3ccccc3nc3c(OCCCCN(CCCl)CCCl)cccc23)cc1N | 7.05 | 8.23 | 7.06 | 8.08 | 8.25 | 7.72 |  |  |  |  |  |  |  |  |  |  | 
6 | COc1ccc(Nc2c3ccccc3nc3c(OCCN(CCCl)CCCl)cccc23)cc1N | 7.24 | 7.91 | 7.22 | 7.32 | 7.62 | 6.93 |  |  |  |  |  |  |  |  |  |  | 
7 | Cc1cc(N)cc(Nc2c3ccccc3nc3c(OCCCCN(CCCl)CCCl)cccc23)c1 | 7.21 | 8.43 | 7.26 | 8.04 | 8.00 | 8.05 | 6 | 8 |  |  |  |  |  |  |  |  | 
8 | Cc1cc(N)cc(Nc2c3ccccc3nc3c(OCCN(CCCl)CCCl)cccc23)c1 | 7.66 | 8.39 | 7.73 | 7.63 | 7.66 | 7.35 |  |  | 79 | 15 |  |  |  |  |  |  | 
9 | OCc1cc(O)cc(Nc2c3ccccc3nc3c(OCCCCN(CCCl)CCCl)cccc23)c1 | 6.93 | 8.23 | 6.47 | 8.04 | 8.14 | 7.60 |  |  |  |  |  |  |  |  |  |  | 
10 | Nc1cc(CO)cc(Nc2c3ccccc3nc3ccccc23)c1 |  |  |  |  |  | 7.33 |  |  |  |  |  |  |  |  |  |  | 
11 | ClCCN(CCCl)CCCOc1cccc2cc3ccccc3nc12 | 6.82 | 7.45 | 6.60 | 6.87 | 7.08 | 6.78 |  |  |  |  |  |  |  |  |  |  | 
12 | Cc1ccc(N)cc1Nc1c2ccccc2nc2c(OCCN(CCCl)CCCl)cccc12 | 7.33 | 8.10 | 7.51 | 8.05 | 8.15 | 7.50 |  |  |  |  |  |  |  |  |  |  | 
13 | OCc1cc(O)cc(Nc2c3ccccc3nc3c(OCCN(CCCl)CCCl)cccc23)c1 | 6.86 | 8.16 | 6.82 | 6.90 | 7.24 | 6.97 |  |  |  |  |  |  |  |  |  |  | 
14 | ClCCN(CCCl)CCOc1cccc2cc3ccccc3nc12 | 6.93 | 7.42 | 6.79 | 7.02 | 7.15 | 6.86 |  |  |  |  |  |  |  |  |  |  | 
15 | COc1cc(N)cc(Nc2c3ccccc3nc3c(OCCCCN(CCCl)CCCl)cccc23)c1 | 7.36 | 8.38 | 7.29 | 7.86 | 8.25 | 7.72 |  |  |  |  | 8 | 77 |  |  |  |  | 
16 | COc1cc(N)cc(Nc2c3ccccc3nc3c(OCCN(CCCl)CCCl)cccc23)c1 | 7.30 | 7.92 | 7.33 | 7.27 | 7.55 | 7.04 |  |  |  |  |  |  | 15 | 10 | 96 | 10 | 
17 | Cc1ccc(N)cc1Nc1c2ccccc2nc2c(OCCCCN(CCCl)CCCl)cccc12 | 7.24 | 8.37 | 7.37 | 7.87 | 8.04 | 7.81 |  |  |  |  |  | 20 |  |  |  |  | 21
18 | CC(=O)O[C@H]1C(=O)[C@@]2(C)[C@H]([C@H](OC(=O)c3ccccc3)[C@]3(O)C[C@H](OC(=O)[C@H](O)[C@@H](NC(=O)c4ccccc4)c4ccccc4)C(C)=C1C3(C)C)[C@]1(OC(C)=O)CO[C@@H]1C[C@@H]2O [PACLITAXEL] | 6.31 | 8.96 | 5.76 |  | 7.65 | 8.68 |  |  |  |  |  |  |  |  |  |  | 
19 | CC[C@]1(O)C[C@@H]2CN(CCc3c([nH]c4ccccc34)[C@@](C(=O)OC)(c3cc4c(cc3OC)N(C)[C@H]3[C@@](O)(C(=O)OC)[C@H](OC(C)=O)[C@]5(CC)C=CCN6CC[C@]43[C@@H]65)C2)C1 [VINBLASTINE] | 7.54 | 9.40 | 6.68 | 9.15 | 8.70 | 8.96 |  |  |  |  |  |  |  |  |  |  | 
